Bioassay records from PubChem.
TCR-CD3 inh: inhibitors of human TCR-CD3 interaction, primary screen, biochemical, fluorescence, TAMRA-labeled TCR probe; 0.37% of 360,000 active; T-cell receptor (TCR); inhibition, % at 9.4 µM; AID 651800, 2012; in the data active means inhibition above about 19%;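 further: recombinant mutant TCR 2C K166C tagged with TAMRA read by polarization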
SIAE inh: human SIAE inhibitors, primary screen, biochemical, fluorescence polarization, FP-Rh probe, 1536-well HTS. Sialate O-acetylesterase (Homo sapiens), Q9HAT2. SIAE FP-Rh probe binding. inhibition, % at 9.66 µM. 0.69% of 370,000 active. AID 1053197, 2014;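 active means inhibition above a cutoff: mean of compounds within the control limits plus 3 SD of those, cut at about 17% in these data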
PRMT1 FP inh: PRMT1 methyltransferase inhibitors, primary screen, biochemical, fluorescence polarization; recombinant PRMT1, activity-based probe fluorescence polarization; inhibition, % at 2.79 µM; AID 652257, 2013; Protein arginine N-methyltransferase 1 (Homo sapiens), Q99873; 1.3% of 370,000 active;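 active means inhibition above about 21% made by adding two undisclosed values, limit read from the data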
Target sequence (Q99873 whole entry, looked up): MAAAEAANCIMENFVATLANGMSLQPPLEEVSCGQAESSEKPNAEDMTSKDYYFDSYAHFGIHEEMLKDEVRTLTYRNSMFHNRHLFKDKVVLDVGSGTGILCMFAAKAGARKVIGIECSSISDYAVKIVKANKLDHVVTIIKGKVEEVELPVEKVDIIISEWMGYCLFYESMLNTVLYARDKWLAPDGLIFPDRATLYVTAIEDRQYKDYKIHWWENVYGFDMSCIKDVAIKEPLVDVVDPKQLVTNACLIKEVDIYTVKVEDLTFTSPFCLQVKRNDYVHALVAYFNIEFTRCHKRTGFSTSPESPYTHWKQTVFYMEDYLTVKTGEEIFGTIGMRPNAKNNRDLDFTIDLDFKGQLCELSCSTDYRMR
ATG4B inhibitor: ATG4B protease inhibitors, primary screen, biochemical, fluorescence, uHTS | AID 504462, 2011 | inhibition, % at 8.33 µM | ATG4B cleavage of LC3-PLA2, NBD-HPC fluorescence, 1 h | 0.51% of 340,000 active; in the data active means inhibition above about 40%
HTRA1 inh: HTRA1 serine protease inhibitors, primary screen, biochemical, fluorescence polarization, HTS; Q92743; recombinant HTRA1, FP-rhodamine activity-based probe; inhibition, % at 5.96 µM; 0.5% of 340,000 active; AID 504803, 2011; in the data active means inhibition above about 36%
ABHD4 inh: ABHD4 inhibitors, primary screen, biochemical, fluorescence polarization, mouse | (Lyso)-N-acylphosphatidylethanolamine lipase (Mus musculus), Q8VD66 | purified mABHD4, FP-Rh probe fluorescence polarization | inhibition, % at 8.92 µM | 0.54% of 370,000 active;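 active means inhibition exceeding the mean over every tested compound plus 3 SD, cut at about 30% in these data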
Target sequence (Q8VD66 whole entry, looked up): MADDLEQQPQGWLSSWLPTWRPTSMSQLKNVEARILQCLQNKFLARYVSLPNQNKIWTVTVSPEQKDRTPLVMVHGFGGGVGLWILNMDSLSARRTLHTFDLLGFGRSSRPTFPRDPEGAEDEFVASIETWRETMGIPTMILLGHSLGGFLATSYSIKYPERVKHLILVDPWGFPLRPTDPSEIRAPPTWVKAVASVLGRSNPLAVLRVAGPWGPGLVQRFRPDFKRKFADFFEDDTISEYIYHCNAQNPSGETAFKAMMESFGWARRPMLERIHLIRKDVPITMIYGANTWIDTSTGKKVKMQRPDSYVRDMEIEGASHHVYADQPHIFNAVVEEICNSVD
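Test system: mouse ABHD4 enzyme, wild type. Reagent: FP-Rh fluorescent activity-based probe, added after compound pre-incubation. Timing: pre-incubation 45 min, probe exposure 60 min, at 25 °C. Technique: FP readout, ex 525 nm / em 598 nm. Benchmarks: high control S159A mutant with DMSO, low control median of compound wells.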
PRMT1 confirm: PRMT1 methyltransferase inhibitors, confirmation, biochemical, fluorescence polarization, triplicate; inhibition, % at 2.79 µM; AID 687036, 2013; shares compounds with PRMT1 FP inh; recombinant His-PRMT1, activity-based probe fluorescence polarization; 42% of 3,300 active;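 active means mean inhibition across replicates above the hit cutoff derived for the earlier primary screen, cut at about 22% in these data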
ABHD4 confirm: ABHD4 inhibitors, retest, confirmation, biochemical, fluorescence polarization, mouse. AID 720658, 2013. inhibition, % at 8.92 µM. shares compounds with ABHD4 inh. 55% of 1,800 active. purified mABHD4, FP-Rh probe fluorescence polarization;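 active means mean inhibition across replicates above the hit cutoff set in the primary screen, cut at about 30% in these data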
Each line names hits and unclear results; the compound was inactive in the other large screens (follow-up assays come after a bar, where shown). Hits are enriched below; roughly 2.9% of the tested compounds scored in any of these assays.

CCCCN1Cc2c(nc3cc(-c4ccco4)[nH]n3c2=O)C1=O	PRMT1 FP inh 55.6, ABHD4 inh 35.4 | PRMT1 confirm inactive | ABHD4 confirm inactive
Cc1cccc(C)c1NC(=O)CSCC(=O)c1ccc(O)c(O)c1	PRMT1 FP inh 39.4, ABHD4 inh 31.7 | PRMT1 confirm 62.1 | ABHD4 confirm inactive
CCCC(C)NC(=O)CC1Oc2ccccc2NC1=O (configuration not stated)	none (no result: TCR-CD3 inh, ATG4B inhibitor, HTRA1 inh)
CC(NC(=O)Cc1cccs1)c1ccc2c(c1)OCO2 (configuration not stated)	none
O=C(/C=C/c1ccc(-c2ccccc2[N+](=O)[O-])o1)c1ccccc1	PRMT1 FP inh 28.3, ABHD4 inh 31.6 | PRMT1 confirm inactive | ABHD4 confirm inactive
O=C(Nc1ccc(OCc2ccccc2)cc1)Nc1cccnc1	none
O=c1ccc2cc(O)c(O)cc2o1	PRMT1 FP inh 32.4, ABHD4 inh 50.2 | PRMT1 confirm inactive | ABHD4 confirm inactive
Cc1cccc(NC(=O)CSc2nnc(-c3ccco3)c(-c3ccco3)n2)c1	PRMT1 FP inh 42.4, ABHD4 inh 43.8 | PRMT1 confirm 52.1 | ABHD4 confirm 44.1
COC(=O)C[C@H]1CC[C@H]2[C@H](COc3ccc(NC(=O)Nc4ccccc4F)cc3C(=O)N2C)O1	none (no result: TCR-CD3 inh, ATG4B inhibitor, HTRA1 inh)
N#CC1=C(N)n2c(s/c(=C\c3ccco3)c2=O)=C(C#N)C1c1ccco1 (configuration not stated)	PRMT1 FP inh 41.0, ABHD4 inh 31.7 | PRMT1 confirm inactive | ABHD4 confirm inactive
O=C1/C(=C\c2ccco2)SC(=S)N1C1CCS(=O)(=O)C1 (configuration not stated)	PRMT1 FP inh 25.3, ABHD4 inh 35.3 (no result: HTRA1 inh) | PRMT1 confirm inactive | ABHD4 confirm inactive
Cc1ccc(C)c(N2CCN(C(=O)c3ccc4nc(-c5ccco5)c(-c5ccco5)nc4c3)CC2)c1	PRMT1 FP inh 44.0, ABHD4 inh 41.7 | PRMT1 confirm inactive | ABHD4 confirm inactive
CCOC(=O)CC[C@@H]1CC[C@]2(CCCN(S(=O)(=O)C3CCCCC3)C2)O1	none (no result: TCR-CD3 inh, ATG4B inhibitor, HTRA1 inh)
O=[N+]([O-])c1ccc(COc2cccc(CNc3ccc(F)cc3)c2)cc1	none
COCCNc1nc(NCCOC)c2sc(-c3ccccc3)cc2n1	none (no result: ATG4B inhibitor, HTRA1 inh)
CCOc1cc(/C=C2\CCCc3c2nc2ccccc2c3C(=O)O)ccc1OC	PRMT1 FP inh 116.9, ABHD4 inh 31.6 | PRMT1 confirm inactive | ABHD4 confirm inactive
Cc1ccc(S(=O)(=O)/N=C2/NC(=O)/C(=C\c3ccco3)S2)cc1	PRMT1 FP inh 28.1, ABHD4 inh 31.8 | PRMT1 confirm inactive | ABHD4 confirm inactive
COC(=O)[C@]12C[C@H](CC(=O)N3CCSCC3)C(=O)N(Cc3cccc4ccccc34)C1=C[C@H](COCc1ccccc1)O[C@@H]2C	none (no result: TCR-CD3 inh, ATG4B inhibitor, HTRA1 inh)
COc1ccccc1CNC(=O)C[C@H]1CC[C@H]2[C@@H](COc3ccc(NC(=O)Nc4ccccc4)cc3C(=O)N2C)O1	none (no result: TCR-CD3 inh, ATG4B inhibitor, HTRA1 inh)
CCC(=O)Nc1cc(OC)c(NC(=S)Nc2ccccc2CC)cc1OC	PRMT1 FP inh 47.1, ABHD4 inh 42.6 (no result: ATG4B inhibitor) | PRMT1 confirm inactive | ABHD4 confirm inactive
CCOC(=O)N1CCC(NC(=O)C2CCN(C(=O)N3CC(C)Oc4ccc(C)cc43)CC2)CC1 (configuration not stated)	none
CCOC(=O)C1=C(N)n2c(s/c(=C/c3ccco3)c2=O)=C(C(=O)OC)C1c1ccco1 (configuration not stated)	PRMT1 FP inh 35.9, ABHD4 inh 39.1 | PRMT1 confirm inactive | ABHD4 confirm inactive
O=C1CCC[C@H]2CC3(CC[C@]24CCCN14)OCCO3	none (no result: TCR-CD3 inh, ATG4B inhibitor, HTRA1 inh)
Cc1[nH]c2ccccc2c1C1=CC(=O)C=CC1=O	PRMT1 FP inh 95.9, ABHD4 inh 77.8 | PRMT1 confirm 93.2 | ABHD4 confirm 80.7
Cc1ccc(-n2c(SCC(=O)c3ccc4ccccc4c3)nnc2-c2cccnc2)cc1	none (no result: TCR-CD3 inh, ATG4B inhibitor, HTRA1 inh)
CN(C)c1ccc2cc(S(=O)(=O)O)cc(O)c2c1	PRMT1 FP inh 102.3, ABHD4 inh 77.5 | PRMT1 confirm 32.6 | ABHD4 confirm 54.3
O=C(c1ccco1)N1CCN(C(=O)c2cccn3c(=O)c4c5c(sc4nc23)CCCC5)CC1	none
CC1CN(c2nc3ccccc3nc2SCC(=O)N2CCN(S(=O)(=O)c3ccc(F)cc3)CC2)CC(C)O1 (configuration not stated)	none (no result: TCR-CD3 inh, ATG4B inhibitor, HTRA1 inh)
O=C1OC(/C(=C\Nc2cc(Cl)ccc2O)[N+](=O)[O-])c2ccccc21 (configuration not stated)	PRMT1 FP inh 29.0, ABHD4 inh 42.0 | PRMT1 confirm inactive | ABHD4 confirm inactive
O=C(O)CSc1cc(NS(=O)(=O)c2cccc([N+](=O)[O-])c2)c2ccccc2c1O	PRMT1 FP inh 62.5, ABHD4 inh 40.7 | PRMT1 confirm 94.7 | ABHD4 confirm 34.5
COc1ccc(N2CCN(CCCNC(=O)COc3ccc(F)cc3)CC2)cc1	none (no result: TCR-CD3 inh, ATG4B inhibitor, HTRA1 inh)
COCCCNC(=O)c1ccc2c3c(onc13)-c1ccccc1C2=O	none (no result: TCR-CD3 inh, SIAE inh, PRMT1 FP inh, ABHD4 inh)
CCOc1ccc(S(=O)(=O)Nc2cc(SCC(=O)O)c(O)c3ccccc23)cc1	PRMT1 FP inh 65.3, ABHD4 inh 42.6 | PRMT1 confirm 92.8 | ABHD4 confirm 45.2
COc1ccc(NC(=O)CSc2nnc3ccc(-c4cccnc4)nn23)cc1	none
O=C(O)CCCN1C(=O)/C(=C\c2ccco2)SC1=S	PRMT1 FP inh 27.9, ABHD4 inh 30.9 | PRMT1 confirm inactive | ABHD4 confirm inactive
O=C(Nc1ccc2cn[nH]c2c1)c1c(Cl)cccc1Cl	none
O=C1/C(=C/c2ccco2)SC(=S)N1CC1CCCO1 (configuration not stated)	PRMT1 FP inh 34.7, ABHD4 inh 32.4 (no result: HTRA1 inh) | PRMT1 confirm inactive | ABHD4 confirm inactive
O=C(OCc1cn(Cc2ccccc2F)nn1)N1CCOCC1	none (no result: TCR-CD3 inh, ATG4B inhibitor, HTRA1 inh)
O=C(CCCN1C(=O)/C(=C/c2ccco2)SC1=S)Nc1ccccc1C(=O)O	PRMT1 FP inh 55.3, ABHD4 inh 32.1 | PRMT1 confirm 29.4 | ABHD4 confirm inactive
O=S(=O)(Nc1cc(Sc2cccc3cccnc23)c(O)c2ccccc12)c1ccccc1	PRMT1 FP inh 91.2, ABHD4 inh 42.0 (no result: ATG4B inhibitor, HTRA1 inh) | PRMT1 confirm 67.2 | ABHD4 confirm inactive
O=C(C1CCN(c2ncnc3c2sc2cccc(F)c23)CC1)N1CCN(C(=O)C2CCCO2)CC1 (configuration not stated)	none (no result: TCR-CD3 inh, ATG4B inhibitor, HTRA1 inh)
